The values below come from ChEMBL document CHEMBL5321284, “Discovery of a First-in-Class Degrader for the Lipid Kinase PIKfyve” (J Med Chem, 2023).

Each structure is given as a SMILES string. The source made the active and inactive calls. The rule behind the calls is not given here.

The target in one assay is T1, von Hippel-Lindau disease tumor suppressor/1-phosphatidylinositol 3-phosphate 5-kinase (Homo sapiens) (UniProt Q9Y2I7+P40337). Kind of assay: PROTAC activity at VHL/PIKfyve in human VCaP cells assessed as induction of PIKfyve degradation at 1 uM incubated for 24 hrs by immunoblot analysis. It counts as cell-based.
T1 sequence (P40337 whole entry partner): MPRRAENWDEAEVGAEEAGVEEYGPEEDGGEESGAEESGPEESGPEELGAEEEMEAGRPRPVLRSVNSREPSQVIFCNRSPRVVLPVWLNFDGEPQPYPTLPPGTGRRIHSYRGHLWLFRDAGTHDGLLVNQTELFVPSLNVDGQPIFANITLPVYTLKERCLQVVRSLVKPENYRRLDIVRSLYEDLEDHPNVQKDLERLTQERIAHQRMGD
T1 sequence (Q9Y2I7 2-2098 limits assumed): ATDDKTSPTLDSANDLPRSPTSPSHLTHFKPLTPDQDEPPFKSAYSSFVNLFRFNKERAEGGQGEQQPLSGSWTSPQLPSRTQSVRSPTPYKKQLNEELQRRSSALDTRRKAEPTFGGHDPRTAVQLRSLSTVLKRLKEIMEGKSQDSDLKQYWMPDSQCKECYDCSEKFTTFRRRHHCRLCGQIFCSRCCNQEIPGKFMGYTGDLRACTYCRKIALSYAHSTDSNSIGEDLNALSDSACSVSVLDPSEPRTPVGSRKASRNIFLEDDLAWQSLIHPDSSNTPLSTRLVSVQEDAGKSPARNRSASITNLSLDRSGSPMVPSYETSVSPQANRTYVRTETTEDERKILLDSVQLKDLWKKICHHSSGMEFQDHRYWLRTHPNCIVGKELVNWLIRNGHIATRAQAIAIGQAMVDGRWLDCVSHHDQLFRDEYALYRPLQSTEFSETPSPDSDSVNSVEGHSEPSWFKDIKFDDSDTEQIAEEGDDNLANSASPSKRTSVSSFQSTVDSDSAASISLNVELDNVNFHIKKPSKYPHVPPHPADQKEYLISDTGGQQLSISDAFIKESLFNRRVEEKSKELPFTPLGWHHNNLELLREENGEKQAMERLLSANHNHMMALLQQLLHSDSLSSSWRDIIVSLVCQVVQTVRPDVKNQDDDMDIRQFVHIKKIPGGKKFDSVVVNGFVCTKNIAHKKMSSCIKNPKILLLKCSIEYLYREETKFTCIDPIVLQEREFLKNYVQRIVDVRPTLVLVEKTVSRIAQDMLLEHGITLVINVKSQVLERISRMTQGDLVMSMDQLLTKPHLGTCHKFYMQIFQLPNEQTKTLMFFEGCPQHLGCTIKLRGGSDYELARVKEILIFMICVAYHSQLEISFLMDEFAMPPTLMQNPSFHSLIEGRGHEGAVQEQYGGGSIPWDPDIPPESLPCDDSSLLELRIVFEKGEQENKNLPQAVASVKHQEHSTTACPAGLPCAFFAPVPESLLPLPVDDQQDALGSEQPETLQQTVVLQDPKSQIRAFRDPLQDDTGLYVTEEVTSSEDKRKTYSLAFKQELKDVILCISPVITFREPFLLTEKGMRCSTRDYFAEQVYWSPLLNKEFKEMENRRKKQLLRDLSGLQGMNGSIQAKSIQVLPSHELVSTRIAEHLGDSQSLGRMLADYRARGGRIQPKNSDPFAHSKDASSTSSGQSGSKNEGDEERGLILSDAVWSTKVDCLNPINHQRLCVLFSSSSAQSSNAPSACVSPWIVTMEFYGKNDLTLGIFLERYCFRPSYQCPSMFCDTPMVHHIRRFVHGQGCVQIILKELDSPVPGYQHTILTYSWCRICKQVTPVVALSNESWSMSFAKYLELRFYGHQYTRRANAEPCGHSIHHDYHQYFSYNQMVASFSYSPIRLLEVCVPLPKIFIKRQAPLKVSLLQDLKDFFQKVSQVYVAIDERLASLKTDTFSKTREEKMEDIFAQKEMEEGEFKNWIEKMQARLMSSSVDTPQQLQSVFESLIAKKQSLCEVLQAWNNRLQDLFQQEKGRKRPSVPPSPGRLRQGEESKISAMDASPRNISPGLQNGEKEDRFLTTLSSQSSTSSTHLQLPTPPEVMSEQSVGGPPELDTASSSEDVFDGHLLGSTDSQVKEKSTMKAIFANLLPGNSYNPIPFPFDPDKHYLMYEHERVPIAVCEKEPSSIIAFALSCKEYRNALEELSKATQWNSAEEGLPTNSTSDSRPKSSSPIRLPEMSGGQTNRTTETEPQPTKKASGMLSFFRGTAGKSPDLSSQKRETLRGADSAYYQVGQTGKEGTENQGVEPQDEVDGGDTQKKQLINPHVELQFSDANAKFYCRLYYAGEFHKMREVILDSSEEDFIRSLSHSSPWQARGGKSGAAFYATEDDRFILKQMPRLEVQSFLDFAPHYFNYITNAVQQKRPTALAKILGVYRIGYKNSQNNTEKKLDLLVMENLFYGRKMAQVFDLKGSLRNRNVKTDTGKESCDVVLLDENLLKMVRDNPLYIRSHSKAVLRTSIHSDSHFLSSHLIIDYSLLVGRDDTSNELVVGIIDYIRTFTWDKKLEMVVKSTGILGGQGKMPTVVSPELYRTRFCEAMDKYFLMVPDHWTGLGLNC
Conditions: not given
In a few lines:
(§1)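 VCaP cells treated 24 h at 0.1 or 1.0 µM; percent PIKfyve degradation determined by immunoblotting.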
With `Cc1cccc(/C=N/Nc2cc(N3CCOCC3)nc(OCCNC(=O)CCCCCCCCC(=O)N[C@H](C(=O)N3C[C@H](O)C[C@H]3C(=O)NCc3ccc(-c4scnc4C)cc3)C(C)(C)C)n2)c1`, the Activity turned out to be 31%.

`Cc1cccc(/C=N/Nc2cc(N3CCOCC3)nc(OCCNC(=O)CCCCCCCC(=O)N[C@H](C(=O)N3C[C@H](O)C[C@H]3C(=O)NCc3ccc(-c4scnc4C)cc3)C(C)(C)C)n2)c1`: the Activity amounted to 17%.

`Cc1cccc(/C=N/Nc2cc(N3CCOCC3)nc(OCCc3ccc(NC(=O)CCCCCCCCCCC(=O)N[C@H](C(=O)N4C[C@H](O)C[C@H]4C(=O)NCc4ccc(-c5scnc5C)cc4)C(C)(C)C)cc3)n2)c1`: the Activity turned out to be 3%.

On to `Cc1cccc(/C=N/Nc2cc(N3CCOCC3)nc(OCCc3ccc(NC(=O)CCCCC(=O)N[C@H](C(=O)N4C[C@@H](O)C[C@H]4C(=O)NCc4ccc(-c5scnc5C)cc4)C(C)(C)C)cc3)n2)c1`, for which the Activity was found to be 0%.

Regarding `Cc1cccc(/C=N/Nc2cc(N3CCOCC3)nc(OCCNC(=O)CCCCCCCCCC(=O)N[C@H](C(=O)N3C[C@H](O)C[C@H]3C(=O)NCc3ccc(-c4scnc4C)cc3)C(C)(C)C)n2)c1`, the Activity came out at 32%.

For the molecule `Cc1cccc(/C=N/Nc2cc(N3CCOCC3)nc(OCCc3ccc(NC(=O)CCCC(=O)N[C@H](C(=O)N4C[C@H](O)C[C@H]4C(=O)NCc4ccc(-c5scnc5C)cc4)C(C)(C)C)cc3)n2)c1`, the Activity came out at 0%.

For `Cc1cccc(/C=N/Nc2cc(N3CCOCC3)nc(OCCNC(=O)CCCCCC(=O)N[C@H](C(=O)N3C[C@H](O)C[C@H]3C(=O)NCc3ccc(-c4scnc4C)cc3)C(C)(C)C)n2)c1`, the Activity is 0%.

In the case of `Cc1cccc(/C=N/Nc2cc(N3CCOCC3)nc(OCCc3ccc(NC(=O)CCCCCCCCCC(=O)N[C@H](C(=O)N4C[C@H](O)C[C@H]4C(=O)NCc4ccc(-c5scnc5C)cc4)C(C)(C)C)cc3)n2)c1`, the Activity was found to be 41%.

Turning to `Cc1cccc(/C=N/Nc2cc(N3CCOCC3)nc(OCCNC(=O)CCCCCCC(=O)N[C@H](C(=O)N3C[C@H](O)C[C@H]3C(=O)NCc3ccc(-c4scnc4C)cc3)C(C)(C)C)n2)c1`, the Activity stood at 51%.

As for `Cc1cccc(/C=N/Nc2cc(N3CCOCC3)nc(OCCNC(=O)CCCCCCCCCCC(=O)N[C@H](C(=O)N3C[C@H](O)C[C@H]3C(=O)NCc3ccc(-c4scnc4C)cc3)C(C)(C)C)n2)c1`, the Activity was 21%.

Turning to `Cc1cccc(/C=N/Nc2cc(N3CCOCC3)nc(OCCc3ccc(NC(=O)CC(=O)N[C@H](C(=O)N4C[C@H](O)C[C@H]4C(=O)NCc4ccc(-c5scnc5C)cc4)C(C)(C)C)cc3)n2)c1`, the Activity turned out to be 0%.

The target in another assay is T1, von Hippel-Lindau disease tumor suppressor/1-phosphatidylinositol 3-phosphate 5-kinase (Homo sapiens). Kind of assay: PROTAC activity at VHL/PIKfyve in human VCaP cells assessed as induction of PIKfyve degradation at 0.1 uM incubated for 24 hrs by immunoblot analysis. It counts as cell-based.
Conditions: not given
An outline of the steps: as §1
As to `Cc1cccc(/C=N/Nc2cc(N3CCOCC3)nc(OCCNC(=O)CCCCCCCCC(=O)N[C@H](C(=O)N3C[C@H](O)C[C@H]3C(=O)NCc3ccc(-c4scnc4C)cc3)C(C)(C)C)n2)c1`, the Activity stood at 32%.

On to `Cc1cccc(/C=N/Nc2cc(N3CCOCC3)nc(OCCNC(=O)CCCCCCCC(=O)N[C@H](C(=O)N3C[C@H](O)C[C@H]3C(=O)NCc3ccc(-c4scnc4C)cc3)C(C)(C)C)n2)c1`, for which the Activity was 30%.

Regarding `Cc1cccc(/C=N/Nc2cc(N3CCOCC3)nc(OCCc3ccc(NC(=O)CCCCCCCCCCC(=O)N[C@H](C(=O)N4C[C@H](O)C[C@H]4C(=O)NCc4ccc(-c5scnc5C)cc4)C(C)(C)C)cc3)n2)c1`, the Activity came to 48%.

For `Cc1cccc(/C=N/Nc2cc(N3CCOCC3)nc(OCCc3ccc(NC(=O)CCCCC(=O)N[C@H](C(=O)N4C[C@@H](O)C[C@H]4C(=O)NCc4ccc(-c5scnc5C)cc4)C(C)(C)C)cc3)n2)c1`, the Activity was 0%.

For `Cc1cccc(/C=N/Nc2cc(N3CCOCC3)nc(OCCNC(=O)CCCCCCCCCC(=O)N[C@H](C(=O)N3C[C@H](O)C[C@H]3C(=O)NCc3ccc(-c4scnc4C)cc3)C(C)(C)C)n2)c1`, the Activity was 72%.

Regarding `Cc1cccc(/C=N/Nc2cc(N3CCOCC3)nc(OCCc3ccc(NC(=O)CCCC(=O)N[C@H](C(=O)N4C[C@H](O)C[C@H]4C(=O)NCc4ccc(-c5scnc5C)cc4)C(C)(C)C)cc3)n2)c1`, the Activity is 0%.

Regarding `Cc1cccc(/C=N/Nc2cc(N3CCOCC3)nc(OCCNC(=O)CCCCCC(=O)N[C@H](C(=O)N3C[C@H](O)C[C@H]3C(=O)NCc3ccc(-c4scnc4C)cc3)C(C)(C)C)n2)c1`, the Activity worked out at 3%.

With `Cc1cccc(/C=N/Nc2cc(N3CCOCC3)nc(OCCc3ccc(NC(=O)CCCCCCCCCC(=O)N[C@H](C(=O)N4C[C@H](O)C[C@H]4C(=O)NCc4ccc(-c5scnc5C)cc4)C(C)(C)C)cc3)n2)c1`, the Activity is 64%.

Turning to `Cc1cccc(/C=N/Nc2cc(N3CCOCC3)nc(OCCNC(=O)CCCCCCC(=O)N[C@H](C(=O)N3C[C@H](O)C[C@H]3C(=O)NCc3ccc(-c4scnc4C)cc3)C(C)(C)C)n2)c1`, the Activity turned out to be 0%.

On to `Cc1cccc(/C=N/Nc2cc(N3CCOCC3)nc(OCCNC(=O)CCCCCCCCCCC(=O)N[C@H](C(=O)N3C[C@H](O)C[C@H]3C(=O)NCc3ccc(-c4scnc4C)cc3)C(C)(C)C)n2)c1`, for which the Activity worked out at 67%.

As to `Cc1cccc(/C=N/Nc2cc(N3CCOCC3)nc(OCCc3ccc(NC(=O)CC(=O)N[C@H](C(=O)N4C[C@H](O)C[C@H]4C(=O)NCc4ccc(-c5scnc5C)cc4)C(C)(C)C)cc3)n2)c1`, the Activity was 0%.

The subject of the next assay is VCaP. Nature of the assay: Antiproliferative activity against human VCaP cells assessed as inhibition of cell proliferation incubated for 4 hrs followed by culturing in compound-free medium for 2 weeks by crystal violet staining based analysis. It is filed as functional.
Conditions: not given
An outline of the steps: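 VCaP cells treated 4 h, compound removed, then cultured 2 weeks in drug-free medium; long-term viability by crystal violet staining.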
Turning to `Cc1cccc(/C=N/Nc2cc(N3CCOCC3)nc(OCCc3ccc(NC(=O)CCCCC(=O)N[C@H](C(=O)N4C[C@@H](O)C[C@H]4C(=O)NCc4ccc(-c5scnc5C)cc4)C(C)(C)C)cc3)n2)c1`, the IC50 is over 3 µM.

For the next assay, the target named is T1, von Hippel-Lindau disease tumor suppressor/1-phosphatidylinositol 3-phosphate 5-kinase (Homo sapiens). Kind of assay: PROTAC activity at VHL/PIKfyve in human VCaP cells assessed as induction of PIKfyve degradation at 100 to 300 nM incubated for 4 hrs followed by culturing in compound-free medium for 72 hrs by immunoblot analysis. The note with it: dose 100-300 nM. It is filed as cell-based.
As for `Cc1cccc(/C=N/Nc2cc(N3CCOCC3)nc(OCCc3ccc(NC(=O)CCCCC(=O)N[C@H](C(=O)N4C[C@@H](O)C[C@H]4C(=O)NCc4ccc(-c5scnc5C)cc4)C(C)(C)C)cc3)n2)c1`, the outcome was inactive.

The subject of the next assay is VCaP. Nature of the assay: Inhibition of autophagy in human VCaP cells assessed as increase in LC3A/B expression at 100 to 300 nM incubated for 4 hrs followed by culturing in compound-free medium for 72 hrs by immunoblot analysis. It counts as functional, cell-based. The conditions noted are these: dose 100-300 nM. An outline of the steps:
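VCaP cells treated 4 h, compounds removed, cultured 72 h in compound-free medium; whole cell lysates immunoblotted for PIKfyve, LC3A/B and GAPDH (RIPA lysis, 4–12% Bis-Tris gels, PVDF, ECL).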
On to `Cc1cccc(/C=N/Nc2cc(N3CCOCC3)nc(OCCc3ccc(NC(=O)CCCCC(=O)N[C@H](C(=O)N4C[C@@H](O)C[C@H]4C(=O)NCc4ccc(-c5scnc5C)cc4)C(C)(C)C)cc3)n2)c1`, for which the inhibition entry is “inactive”.

The test system of a further assay is DU-145. Kind of assay: Induction of massive cytoplasmic vacuolization in human RFP-labeled DU-145 cells at 300 nM incubated for 4 hrs. It counts as functional, cell-based.
Conditions: not given
On to `Cc1cccc(/C=N/Nc2cc(N3CCOCC3)nc(OCCc3ccc(NC(=O)CCCCC(=O)N[C@H](C(=O)N4C[C@@H](O)C[C@H]4C(=O)NCc4ccc(-c5scnc5C)cc4)C(C)(C)C)cc3)n2)c1`, for which the result was Active.
